Laboratory results: ChEMBL document CHEMBL4725393, “Prodrug Strategies to Improve the Solubility of the HCV NS5A Inhibitor Pibrentasvir (ABT-530)” (J Med Chem, 2020)
In brackets after ≈: the same amount, converted by molar mass.

Legend:
[1] = AUC in cynomolgus monkey at 2 mg/kg, po measured up to 12 hrs; format: ADME, organism-based, Macaca fascicularis; design: route oral, dose 2 mg/kg, time <=12; conditions: in vivo
How it was run: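 Female cynomolgus monkeys were fasted overnight and dosed by gastric intubation with a suspension in 0.5% HPMC at 0.5 mL/kg. The dose was MW-adjusted to 2 mg/kg PIB equivalent, and food was returned at 4 h. Plasma was collected at intervals up to 12 h and assayed for PIB and prodrug to give AUC in ng·h/mL.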

[2] = Half life of compound at pH 7.4 at 125 ug/ml at 37 degC by HPLC analysis; format: physicochemical; conditions: dose 125 µg/ml
[3] = Stability of compound at pH 7.4 assessed as prodrug remaining level at 125 ug/ml incubated for 24 hrs by HPLC analysis; format: physicochemical; conditions: buffer, pH 7.4, 24 h, at 125 µg/mL
How it was run: (§1)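 A DMSO stock of about 1.25 mg/mL was diluted into 0.1 N HCl (pH 1) or 50 mM phosphate buffer (pH 7.4), giving final concentrations of ~125 µg/mL prodrug and 10% DMSO. The solution was filtered and held at 37 °C in the HPLC autosampler, with injections at several times over 24 h. Percent remaining was calculated from prodrug peak area relative to t0.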

[4] = Stability of compound at pH 1 assessed as prodrug remaining level at 125 ug/ml incubated for 24 hrs by HPLC analysis; format: physicochemical; conditions: buffer, pH 1, 24 h, at 125 µg/mL; how it was run: as §1
[5] = Equilibrium solubility of compound at pH 1 incubated for 24 to 48 hrs by HPLC analysis; format: physicochemical; conditions: buffer, time 24-48 hrs
How it was run: (§2)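 For equilibrium solubility, excess solid was added to 3–4 mL of medium, in triplicate. Suspension pH was read after equilibration. Solids were removed by centrifugation at 4000 rpm at 25 °C, and the supernatant was passed through a 0.45 µm filter, discarding the first 2 mL. The filtrate was quantified by HPLC against standard curves.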

[6] = Cmax in CD1 mouse assessed as pibrentasvir1 level at 6 mg/kg, po measured up to 24 hrs; format: ADME, organism-based; design: route oral, dose 6 mg/kg, time <=24; conditions: in vivo
How it was run: (§3)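 CD-1 mice with free access to food and water received an oral gavage of prodrug or PIB at 10 mL/kg in 0.2% HPMC. The dose was adjusted for prodrug MW to equal 6 mg/kg PIB. K2EDTA blood was drawn at 0.25, 0.5, 1, 3, 6, 9, 12 and 24 h. Plasma was spun at 3200 x g for 5 min at ~4°C and stored below -15°C. PIB and prodrug were measured; AUC in ng·h/mL, Cmax in ng/mL.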

[7] = Solubility in FeSSIF at pH 5; format: physicochemical; how it was run: as §2
[8] = Cmax in beagle dog assessed as pibrentasvir1 level at 40 mg, po measured up to 24 hrs; format: ADME, organism-based, Canis lupus familiaris; design: route oral, dose 40 mg, time <=24; conditions: in vivo
How it was run: (§4)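 The dose equalled 40 mg PIB after adjustment for prodrug MW. Food was returned at 12 h. K2EDTA plasma was sampled at 0.25–24 h. Cmax is in ng/mL and AUC in ng·h/mL.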

[9] = AUC in CD1 mouse assessed as pibrentasvir1 level at 6 mg/kg, po measured up to 24 hrs; format: ADME, organism-based; design: route oral, dose 6 mg/kg, time <=24; conditions: in vivo; how it was run: as §3
[10] = Equilibrium solubility of compound at pH 7.4 incubated for 24 to 48 hrs by HPLC analysis; format: physicochemical; conditions: buffer, time 24-48 hrs; how it was run: as §2
[11] = AUC in beagle dog assessed as pibrentasvir1 level at 40 mg, po measured up to 24 hrs; format: ADME, organism-based, Canis lupus familiaris; design: route oral, dose 40 mg, time <=24; conditions: in vivo; how it was run: as §4
[12] = AUC in CD1 mouse assessed as pibrentasvir1 level at 3 mg/kg, po measured up to 24 hrs; format: ADME, organism-based; design: route oral, dose 3 mg/kg, time <=24; conditions: in vivo
How it was run: (§5)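 CD-1 mice, fed ad libitum, were dosed orally at a prodrug-MW-adjusted dose equal to 3 mg/kg PIB, as a solution or suspension. Serial K2EDTA blood samples were taken from 0.25 to 24 h. Plasma was separated by centrifugation and kept frozen. PIB and prodrug levels were reported as Cmax (ng/mL) and AUC (ng·h/mL).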

[13] = Cmax in CD1 mouse assessed as pibrentasvir1 level at 3 mg/kg, po measured up to 24 hrs; format: ADME, organism-based; design: route oral, dose 3 mg/kg, time <=24; conditions: in vivo; how it was run: as §5
[14] = AUC in beagle dog at 40 mg, po measured up to 24 hrs; format: ADME, organism-based, Canis lupus familiaris; design: route oral, dose 40 mg, time <=24; conditions: in vivo; how it was run: as §4
[15] = AUC in CD1 mouse at 3 mg/kg, po measured up to 24 hrs; format: ADME, organism-based; design: route oral, dose 3 mg/kg, time <=24; conditions: in vivo; how it was run: as §5
[16] = Cmax in CD1 mouse at 3 mg/kg, po measured up to 24 hrs; format: ADME, organism-based; design: route oral, dose 3 mg/kg, time <=24; conditions: in vivo; how it was run: as §5
[17] = Cmax in beagle dog at 40 mg, po measured up to 24 hrs; format: ADME, organism-based, Canis lupus familiaris; design: route oral, dose 40 mg, time <=24; conditions: in vivo; how it was run: as §4
[18] = Stability of compound at pH 7.4 assessed as prodrug remaining level at 125 ug/ml incubated for 3 hrs by HPLC analysis; format: physicochemical; conditions: buffer, pH 7.4, 3 h, at 125 µg/mL
[19] = AUC in CD1 mouse at 6 mg/kg, po measured up to 24 hrs; format: ADME, organism-based; design: route oral, dose 6 mg/kg, time <=24; conditions: in vivo; how it was run: as §3
[20] = Apparent permeability in MDCK cells; format: ADME, cell-based, Canis lupus familiaris; conditions: dog
[21] = Aqueous solubility of compound at pH 2; format: physicochemical
[22] = Lipophilicity, logD of compound; format: physicochemical; conditions: octanol/water
[23] = Aqueous solubility of compound at pH 7; format: physicochemical
[24] = Protein binding in human plasma; format: ADME, cell-free; conditions: read-out: PPB (converted)
[25] = Permeability by PAMPA; format: ADME
[26] = Cmax in beagle dog at 40 mg, po dosed as phase 2 tablet measured up to 24 hrs; format: ADME, organism-based, Canis lupus familiaris; design: route oral, dose 40 mg, time <=24; conditions: in vivo
How it was run: (§6)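 Fasted beagle dogs received the 40 mg phase 2 PIB tablet (amorphous drug in polymer support), crushed for dosing.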

[27] = AUC in beagle dog at 40 mg, po dosed as phase 2 tablet measured up to 24 hrs; format: ADME, organism-based, Canis lupus familiaris; design: route oral, dose 40 mg, time <=24; conditions: in vivo; how it was run: as §6

SMILES	AUC at 12 h [1] [ng·h/mL]	half-life at 125 ug/ml [2] [h]	Stabilty [3] [%]	Stabilty [4] [%]	solubility thermodynamic [5] [µg/mL]	Cmax [6] [ng/mL]	solubility [7] [µg/mL]	Cmax [8] [ng/mL]	AUC [9] [ng·h/mL]	solubility thermodynamic [10] [µg/mL]	AUC [11] [ng·h/mL]	AUC [12] [ng·h/mL]	Cmax [13] [ng/mL]	AUC at 24 h [14] [ng·h/mL]	also measured
COC(=O)N[C@H](C(=O)N1CCC[C@H]1c1nc2cc(F)c([C@H]3CC[C@H](c4cc5nc([C@@H]6CCCN6C(=O)[C@@H](NC(=O)OC)[C@@H](C)OC)n(COC(=O)CC(C)(C)c6c(C)cc(C)cc6OP(=O)(O)O)c5cc4F)N3c3cc(F)c(N4CCC(c5ccc(F)cc5)CC4)c(F)c3)cc2[nH]1)[C@@H](C)OC	240	> 72	100	87	572 (≈ 401 µM)	1210	794 (≈ 556 µM)	249	20600	0.5 (≈ 0.35 µM)	3210				
COC(=O)N[C@H](C(=O)N1CCC[C@H]1c1nc2cc(F)c([C@H]3CC[C@H](c4cc5nc([C@@H]6CCCN6C(=O)[C@@H](NC(=O)OC)[C@@H](C)OC)n(COC(=O)[C@@H](N)C(C)C)c5cc4F)N3c3cc(F)c(N4CCC(c5ccc(F)cc5)CC4)c(F)c3)cc2[nH]1)[C@@H](C)OC			5	78	> 1000		> 1000	379		< 0.1	3940	2340	129	568	
COC(=O)N[C@H](C(=O)N1CCC[C@H]1c1nc2cc(F)c([C@H]3CC[C@H](c4cc5c(cc4F)nc([C@@H]4CCCN4C(=O)[C@@H](NC(=O)OC)[C@@H](C)OC)n5COP(=O)(O)O)N3c3cc(F)c(N4CCC(c5ccc(F)cc5)CC4)c(F)c3)cc2[nH]1)[C@@H](C)OC			100	100	> 4000			152		> 4000	1470	278	17	93	AUC at 24 h [15]: 12.6 ng·h/mL; Cmax [16]: 2.2 ng/mL; Cmax [17]: 20 ng/mL
COC(=O)N[C@H](C(=O)N1CCC[C@H]1c1nc2cc(F)c([C@H]3CC[C@H](c4cc5nc([C@@H]6CCCN6C(=O)[C@@H](NC(=O)OC)[C@@H](C)OC)n(COP(=O)(O)O)c5cc4F)N3c3cc(F)c(N4CCC(c5ccc(F)cc5)CC4)c(F)c3)cc2[nH]1)[C@@H](C)OC	160	> 72	100	100	37.3 (≈ 30.5 µM)			55		6.4 (≈ 5.23 µM)	429	2660	141		
COC(=O)N[C@H](C(=O)N1CCC[C@H]1c1nc2cc(F)c([C@H]3CC[C@H](c4cc5nc([C@@H]6CCCN6C(=O)[C@@H](NC(=O)OC)[C@@H](C)OC)n(COC(=O)[C@@H](NC(=O)COP(=O)(O)O)C(C)C)c5cc4F)N3c3cc(F)c(N4CCC(c5ccc(F)cc5)CC4)c(F)c3)cc2[nH]1)[C@@H](C)OC		< 24	31	97	186 (≈ 135 µM)			112		0.7 (≈ 0.507 µM)	1210	3710	216		
COC(=O)N[C@H](C(=O)N1CCC[C@H]1c1nc2cc(F)c([C@H]3CC[C@H](c4cc5nc([C@@H]6CCCN6C(=O)[C@@H](NC(=O)OC)[C@@H](C)OC)n(C(=O)OCCCOP(=O)(O)O)c5cc4F)N3c3cc(F)c(N4CCC(c5ccc(F)cc5)CC4)c(F)c3)cc2[nH]1)[C@@H](C)OC			< 1	54	23 (≈ 17.8 µM)	26	> 1000	196	456	631 (≈ 487 µM)	2140				Stabilty [18]: < 20%
COC(=O)N[C@H](C(=O)N1CCC[C@H]1c1nc2cc(F)c([C@H]3CC[C@H](c4cc5nc([C@@H]6CCCN6C(=O)[C@@H](NC(=O)OC)[C@@H](C)OC)n(COC(=O)Cc6ccc(OP(=O)(O)O)cc6)c5cc4F)N3c3cc(F)c(N4CCC(c5ccc(F)cc5)CC4)c(F)c3)cc2[nH]1)[C@@H](C)OC	197	> 24	71	74	45 (≈ 33.2 µM)	905	> 1000	155	16100	135 (≈ 99.5 µM)	1920				
COC(=O)N[C@H](C(=O)N1CCC[C@H]1c1nc2cc(F)c([C@H]3CC[C@H](c4cc5nc([C@@H]6CCCN6C(=O)[C@@H](NC(=O)OC)[C@@H](C)OC)n(COC(=O)[C@@H](NC(=O)/C=C/C(=O)O)C(C)C)c5cc4F)N3c3cc(F)c(N4CCC(c5ccc(F)cc5)CC4)c(F)c3)cc2[nH]1)[C@@H](C)OC			67	97	203 (≈ 151 µM)	15	542 (≈ 404 µM)		231	< 0.2					AUC at 24 h [19]: 354 ng·h/mL
CC(C)(C)[C@@H]1NC(=O)O[C@@H]2CCC[C@H]2OC/C=C/C(F)(F)c2nc3ccccc3nc2O[C@@H]2C[C@@H](C(=O)N[C@]3(C(=O)NS(=O)(=O)C4(C)CC4)C[C@H]3C(F)F)N(C2)C1=O [GLECAPREVIR]							40 (≈ 47.7 µM)								Papp [20]: 1.4 ×10⁻⁶ cm/s; solubility [21]: < 100 µg/mL; logD [22]: 2.5; solubility [23]: 300 µg/mL (≈ 358 µM); fraction unbound [24]: 0.025; Papp [25]: 5.2 ×10⁻⁶ cm/s
COC(=O)N[C@H](C(=O)N1CCC[C@H]1c1nc2cc([C@H]3CC[C@H](c4cc5nc([C@@H]6CCCN6C(=O)[C@@H](NC(=O)OC)[C@@H](C)OC)[nH]c5cc4F)N3c3cc(F)c(N4CCC(c5ccc(F)cc5)CC4)c(F)c3)c(F)cc2[nH]1)[C@@H](C)OC [PIBRENTASVIR]	166				422 (≈ 379 µM)	408	169 (≈ 152 µM)	339	6720	< 0.1	3860			3860	Papp [20]: < 1 ×10⁻⁶ cm/s; AUC at 24 h [15]: 5170 ng·h/mL; Cmax [16]: 280 ng/mL; solubility [21]: 420 µg/mL (≈ 377 µM); logD [22]: 5.7; solubility [23]: < 0.1 µg/mL; Cmax [17]: 339 ng/mL; fraction unbound [24]: < 0.001; Cmax [26]: 239 ng/mL; AUC at 24 h [19]: 6720 ng·h/mL; AUC [27]: 2730 ng·h/mL
